In assay [1] the target is NUAK family SNF1-like kinase 1 (Homo sapiens) (UniProt O60285). Description: Binding affinity to wild-type human partial length ARK5 (E25 to I332 residues) expressed in bacterial expression system assessed as residual binding level at 1 uM by Kinomescan method relative to control.
Assay [2] has as its system Epidermal growth factor receptor (Homo sapiens), P00533 [L858R,T790M]. The experiment in a line: Binding affinity to human partial length EGFR L858R/T790M double mutant (R669 to V1011 residues) expressed in mammalian expression system assessed as residual binding level at 1 uM by Kinomescan method relative to control. In a few lines: (§1)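 Kinome-wide selectivity panel run by the KINOMEscan method, with the test compound at a single concentration of 1 μM. Wild-type and mutant kinases were profiled in the same screen.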

Assay [3] concerns the target Mitogen-activated protein kinase 15 (Homo sapiens) (UniProt Q8TD08). Description: Binding affinity to wild-type human partial length ERK8 (M1 to P437 residues) expressed in bacterial expression system assessed as residual binding level at 1 uM by Kinomescan method relative to control.
For assay [4], the target named is Beta-adrenergic receptor kinase 1 (Homo sapiens) (UniProt P25098). The experiment in a line: Binding affinity to wild-type human full length GRK2 (M1 to L689 residues) expressed in mammalian expression system assessed as residual binding level at 1 uM by Kinomescan method relative to control. Summed up: (§2)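 Single-point kinome-wide KINOMEscan binding panel, test compound at 1 μM, run by the provider's standard protocol.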

Assay [5] deals with Mitogen-activated protein kinase 9 (Homo sapiens) (UniProt P45984). Description: Binding affinity to wild-type human full length JNK2 (M1 to Q382 residues) expressed in mammalian expression system assessed as residual binding level at 1 uM by Kinomescan method relative to control. Summed up: as §2
Assay [6] concerns Mast/stem cell growth factor receptor Kit (Homo sapiens), P10721 [L576P]. The experiment in a line: Binding affinity to human partial length KIT L576P mutant (Y545 to D952 residues) expressed in bacterial expression system assessed as residual binding level at 1 uM by Kinomescan method relative to control. Summed up: as §1
The target in assay [7] is Microtubule-associated serine/threonine-protein kinase 1 (Homo sapiens) (UniProt Q9Y2H9). Description: Binding affinity to wild-type human partial length MAST1 (S346 to V730 residues) expressed in mammalian expression system assessed as residual binding level at 1 uM by Kinomescan method relative to control.
Assay [8] deals with Dual specificity mitogen-activated protein kinase kinase 3 (Homo sapiens) (UniProt P46734). The experiment in a line: Binding affinity to wild-type human full length MEK3 (M1 to S318 residues) expressed in mammalian expression system assessed as residual binding level at 1 uM by Kinomescan method relative to control. Summed up: as §2
Assay [9] has as its target Serine/threonine-protein kinase Nek11 (Homo sapiens) (UniProt Q8NG66). Description: Binding affinity to wild-type human partial length NEK11 (M1 to E313 residues) expressed in mammalian expression system assessed as residual binding level at 1 uM by Kinomescan method relative to control.
The subject of assay [10] is Mycobacterium tuberculosis. The experiment in a line: Binding affinity to wild-type Mycobacterium tuberculosis partial length PKNB (M1 to G279 residues) expressed in mammalian expression system assessed as residual binding level at 1 uM by Kinomescan method relative to control. Summed up:
as §1

For assay [11], the target named is RAF proto-oncogene serine/threonine-protein kinase (Homo sapiens) (UniProt P04049). The experiment in a line: Binding affinity to wild-type human partial length RAF1 (I330 to T640 residues) expressed in bacterial expression system assessed as residual binding level at 1 uM by Kinomescan method relative to control.
The target of assay [12] is Ribosomal protein S6 kinase alpha-1 (Homo sapiens) (UniProt Q15418). The experiment in a line: Binding affinity to wild-type human partial length C-terminal RSK1 kinase domain 2 (P360 to L681 residues) expressed in bacterial expression system assessed as residual binding level at 1 uM by Kinomescan method relative to control.
The target in assay [13] is Ribosomal protein S6 kinase alpha-2 (Homo sapiens) (UniProt Q15349). The experiment in a line: Binding affinity to wild-type human partial length C-terminal RSK3 kinase domain 2 (V403 to K700 residues) expressed in bacterial expression system assessed as residual binding level at 1 uM by Kinomescan method relative to control.
Assay [14] addresses Serine/threonine-protein kinase Sgk2 (Homo sapiens) (UniProt Q9HBY8). Description: Binding affinity to wild-type human partial length SGK2 (L54 to C427 residues) expressed in mammalian expression system assessed as residual binding level at 1 uM by Kinomescan method relative to control.
Assay [15] addresses Serine/threonine-protein kinase TNNI3K (Homo sapiens) (UniProt Q59H18). The experiment in a line: Binding affinity to wild-type human full length TNNI3K (M1 to S835 residues) expressed in bacterial expression system assessed as residual binding level at 1 uM by Kinomescan method relative to control.
Assay [16] has as its target Tyrosine-protein kinase ZAP-70 (Homo sapiens) (UniProt P43403). The experiment in a line: Binding affinity to wild-type human partial length ZAP70 (D20 to G299 residues) expressed in mammalian expression system assessed as residual binding level at 1 uM by Kinomescan method relative to control.

RAF proto-oncogene serine/threonine-protein kinase (Homo sapiens), sequence (P04049 whole entry, the tested form may be a part): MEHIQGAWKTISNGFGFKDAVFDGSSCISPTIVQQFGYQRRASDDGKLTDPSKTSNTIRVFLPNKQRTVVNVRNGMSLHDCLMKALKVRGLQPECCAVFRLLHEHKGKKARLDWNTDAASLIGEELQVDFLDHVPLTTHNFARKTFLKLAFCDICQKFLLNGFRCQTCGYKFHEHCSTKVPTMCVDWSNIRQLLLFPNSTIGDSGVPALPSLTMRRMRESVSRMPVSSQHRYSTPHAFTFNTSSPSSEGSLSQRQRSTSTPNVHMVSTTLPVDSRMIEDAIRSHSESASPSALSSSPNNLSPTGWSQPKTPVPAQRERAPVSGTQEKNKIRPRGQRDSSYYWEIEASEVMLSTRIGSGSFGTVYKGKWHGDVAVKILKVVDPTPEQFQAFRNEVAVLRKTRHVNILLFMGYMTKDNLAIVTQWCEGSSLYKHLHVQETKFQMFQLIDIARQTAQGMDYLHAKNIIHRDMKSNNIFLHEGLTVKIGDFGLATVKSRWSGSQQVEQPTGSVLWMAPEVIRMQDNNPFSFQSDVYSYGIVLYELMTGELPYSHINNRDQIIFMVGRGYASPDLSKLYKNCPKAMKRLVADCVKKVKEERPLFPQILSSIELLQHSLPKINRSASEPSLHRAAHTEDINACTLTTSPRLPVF
Mitogen-activated protein kinase 15 (Homo sapiens), sequence (Q8TD08 whole entry, the tested form may be a part): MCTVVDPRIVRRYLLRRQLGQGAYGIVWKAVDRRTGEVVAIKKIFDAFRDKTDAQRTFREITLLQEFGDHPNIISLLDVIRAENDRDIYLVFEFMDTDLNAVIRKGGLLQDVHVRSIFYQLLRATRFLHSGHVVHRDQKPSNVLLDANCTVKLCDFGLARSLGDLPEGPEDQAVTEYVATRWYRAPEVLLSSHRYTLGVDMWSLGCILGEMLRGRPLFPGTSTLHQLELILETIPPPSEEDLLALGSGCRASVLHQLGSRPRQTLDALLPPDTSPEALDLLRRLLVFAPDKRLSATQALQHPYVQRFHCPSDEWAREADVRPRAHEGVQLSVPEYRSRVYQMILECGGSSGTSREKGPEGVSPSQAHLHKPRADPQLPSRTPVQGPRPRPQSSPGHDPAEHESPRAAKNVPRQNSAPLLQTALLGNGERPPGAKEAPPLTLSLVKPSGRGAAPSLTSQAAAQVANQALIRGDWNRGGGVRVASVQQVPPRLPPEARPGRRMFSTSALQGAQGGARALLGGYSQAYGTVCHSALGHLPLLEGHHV
Serine/threonine-protein kinase TNNI3K (Homo sapiens), sequence (Q59H18 whole entry, the tested form may be a part): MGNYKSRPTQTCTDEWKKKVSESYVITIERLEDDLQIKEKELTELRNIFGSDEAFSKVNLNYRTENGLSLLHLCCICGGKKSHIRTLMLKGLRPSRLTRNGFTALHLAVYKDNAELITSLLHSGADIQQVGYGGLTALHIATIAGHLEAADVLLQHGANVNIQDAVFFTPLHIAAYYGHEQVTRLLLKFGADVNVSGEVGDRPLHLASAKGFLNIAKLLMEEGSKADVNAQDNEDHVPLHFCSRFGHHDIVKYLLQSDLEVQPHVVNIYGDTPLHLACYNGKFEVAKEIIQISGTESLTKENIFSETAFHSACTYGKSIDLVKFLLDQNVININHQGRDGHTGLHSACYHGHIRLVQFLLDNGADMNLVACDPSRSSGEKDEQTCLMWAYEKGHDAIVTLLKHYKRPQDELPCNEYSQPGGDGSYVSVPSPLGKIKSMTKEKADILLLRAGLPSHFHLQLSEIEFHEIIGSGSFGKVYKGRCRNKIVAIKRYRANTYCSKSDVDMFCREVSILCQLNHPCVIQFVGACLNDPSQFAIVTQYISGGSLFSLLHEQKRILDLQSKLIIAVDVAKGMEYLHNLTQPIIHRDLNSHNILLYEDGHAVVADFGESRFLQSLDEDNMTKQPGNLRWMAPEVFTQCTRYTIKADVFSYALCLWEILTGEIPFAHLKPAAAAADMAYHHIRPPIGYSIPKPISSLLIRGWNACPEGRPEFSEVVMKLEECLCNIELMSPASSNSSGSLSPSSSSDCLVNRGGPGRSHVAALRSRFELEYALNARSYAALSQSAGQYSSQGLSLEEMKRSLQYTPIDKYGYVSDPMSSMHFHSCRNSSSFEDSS
Mast/stem cell growth factor receptor Kit (Homo sapiens), P10721 [L576P], sequence (P10721 whole entry L576P, the tested form may be a part): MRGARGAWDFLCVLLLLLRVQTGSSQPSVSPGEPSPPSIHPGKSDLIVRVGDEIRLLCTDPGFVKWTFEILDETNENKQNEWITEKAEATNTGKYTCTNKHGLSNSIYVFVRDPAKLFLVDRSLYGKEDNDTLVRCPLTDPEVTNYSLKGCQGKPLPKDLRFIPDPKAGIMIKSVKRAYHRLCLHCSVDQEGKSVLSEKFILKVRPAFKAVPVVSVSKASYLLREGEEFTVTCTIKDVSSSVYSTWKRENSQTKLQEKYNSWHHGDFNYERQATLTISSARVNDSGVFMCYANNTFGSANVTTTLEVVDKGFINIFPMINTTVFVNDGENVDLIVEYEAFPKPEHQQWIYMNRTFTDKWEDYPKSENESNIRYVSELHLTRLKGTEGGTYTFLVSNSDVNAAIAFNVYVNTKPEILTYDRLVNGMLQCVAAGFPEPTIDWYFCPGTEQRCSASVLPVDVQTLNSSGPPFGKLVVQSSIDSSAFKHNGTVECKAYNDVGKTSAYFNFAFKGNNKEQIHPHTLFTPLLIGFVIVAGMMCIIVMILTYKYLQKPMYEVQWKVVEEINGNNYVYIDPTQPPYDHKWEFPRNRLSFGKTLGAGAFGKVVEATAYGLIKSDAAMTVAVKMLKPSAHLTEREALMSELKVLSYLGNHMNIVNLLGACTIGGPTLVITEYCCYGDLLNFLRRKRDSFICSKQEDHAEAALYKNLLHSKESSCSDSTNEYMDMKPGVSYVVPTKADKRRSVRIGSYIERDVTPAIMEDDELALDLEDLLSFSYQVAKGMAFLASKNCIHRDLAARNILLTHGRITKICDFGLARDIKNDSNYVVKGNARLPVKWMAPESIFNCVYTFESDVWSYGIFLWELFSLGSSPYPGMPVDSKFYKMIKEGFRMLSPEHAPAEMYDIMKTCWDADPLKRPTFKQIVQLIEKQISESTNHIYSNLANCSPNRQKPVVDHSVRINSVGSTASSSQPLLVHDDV
Tyrosine-protein kinase ZAP-70 (Homo sapiens), sequence (P43403 whole entry, the tested form may be a part): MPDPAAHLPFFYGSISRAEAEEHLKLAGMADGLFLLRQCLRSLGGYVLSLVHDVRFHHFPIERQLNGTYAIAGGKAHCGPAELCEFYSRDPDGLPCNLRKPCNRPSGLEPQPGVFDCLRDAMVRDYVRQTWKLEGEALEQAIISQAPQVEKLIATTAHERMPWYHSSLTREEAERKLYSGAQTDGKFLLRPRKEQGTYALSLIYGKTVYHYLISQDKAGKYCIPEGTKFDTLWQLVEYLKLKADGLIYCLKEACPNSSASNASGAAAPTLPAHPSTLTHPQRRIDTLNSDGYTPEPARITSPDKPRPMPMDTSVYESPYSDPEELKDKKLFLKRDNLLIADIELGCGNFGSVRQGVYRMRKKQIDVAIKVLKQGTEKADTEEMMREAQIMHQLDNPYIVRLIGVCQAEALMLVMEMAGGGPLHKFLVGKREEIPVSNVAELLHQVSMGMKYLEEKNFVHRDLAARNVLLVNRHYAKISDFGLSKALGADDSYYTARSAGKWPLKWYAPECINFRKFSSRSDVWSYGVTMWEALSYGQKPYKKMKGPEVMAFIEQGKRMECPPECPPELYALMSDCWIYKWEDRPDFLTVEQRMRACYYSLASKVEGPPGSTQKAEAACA
NUAK family SNF1-like kinase 1 (Homo sapiens), sequence (O60285 whole entry, the tested form may be a part): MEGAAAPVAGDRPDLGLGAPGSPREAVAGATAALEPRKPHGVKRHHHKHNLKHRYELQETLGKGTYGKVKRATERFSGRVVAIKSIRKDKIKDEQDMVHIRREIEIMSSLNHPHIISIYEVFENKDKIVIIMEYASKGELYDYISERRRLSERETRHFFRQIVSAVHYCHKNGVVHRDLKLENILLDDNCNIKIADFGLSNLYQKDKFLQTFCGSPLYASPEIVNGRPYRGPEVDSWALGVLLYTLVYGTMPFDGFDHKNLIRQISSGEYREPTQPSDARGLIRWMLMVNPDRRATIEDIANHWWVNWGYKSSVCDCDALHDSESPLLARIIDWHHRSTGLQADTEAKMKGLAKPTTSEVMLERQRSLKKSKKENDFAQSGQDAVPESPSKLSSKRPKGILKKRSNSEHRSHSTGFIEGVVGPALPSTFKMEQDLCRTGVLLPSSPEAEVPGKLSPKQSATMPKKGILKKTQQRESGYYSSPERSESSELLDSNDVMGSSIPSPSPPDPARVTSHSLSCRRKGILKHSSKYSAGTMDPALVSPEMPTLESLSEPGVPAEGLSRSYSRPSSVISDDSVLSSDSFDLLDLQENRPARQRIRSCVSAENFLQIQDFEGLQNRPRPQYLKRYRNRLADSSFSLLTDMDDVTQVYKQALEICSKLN
Beta-adrenergic receptor kinase 1 (Homo sapiens), sequence (P25098 whole entry, the tested form may be a part): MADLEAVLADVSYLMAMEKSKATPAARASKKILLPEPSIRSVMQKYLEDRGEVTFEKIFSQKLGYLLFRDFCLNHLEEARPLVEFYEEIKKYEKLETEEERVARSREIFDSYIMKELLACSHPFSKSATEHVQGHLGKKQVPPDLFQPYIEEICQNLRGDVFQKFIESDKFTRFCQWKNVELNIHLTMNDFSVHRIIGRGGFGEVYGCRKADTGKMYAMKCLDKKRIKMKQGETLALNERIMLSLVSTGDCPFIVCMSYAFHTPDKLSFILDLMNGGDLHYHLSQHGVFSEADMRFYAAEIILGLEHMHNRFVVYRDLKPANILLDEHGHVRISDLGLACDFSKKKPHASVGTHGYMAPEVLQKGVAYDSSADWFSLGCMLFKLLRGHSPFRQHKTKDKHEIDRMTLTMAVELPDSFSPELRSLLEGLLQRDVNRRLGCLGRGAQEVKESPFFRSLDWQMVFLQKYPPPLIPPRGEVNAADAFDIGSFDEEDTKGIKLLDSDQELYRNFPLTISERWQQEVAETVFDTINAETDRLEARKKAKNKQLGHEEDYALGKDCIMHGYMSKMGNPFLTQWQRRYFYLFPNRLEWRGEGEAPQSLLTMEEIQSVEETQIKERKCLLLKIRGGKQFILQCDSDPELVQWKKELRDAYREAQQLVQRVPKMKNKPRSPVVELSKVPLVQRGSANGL

As to `C=CC(=O)Nc1cc(Nc2ncc(Cl)c(Nc3ccccc3S(=O)(=O)C(C)C)n2)c(OC)cc1N(C)CCN(C)C`, the Activity in assay [1] stood at 8.1%; in [2] it was 0.95%; in assay [3] it was 73%; in assay [4] it was 100%; in assay [5], 68%; in [6], 9.1%. Also, the Activity is 3.2% in [7]; 52% in assay [8]; 100% in assay [9]; 50% in assay [10]; 88% in [11]; 44% in assay [12]. The Activity in assay [13] is 27%; in assay [14] it was 95%; in assay [15], 100%; in [16], 77%.

Values taken from ChEMBL document CHEMBL4382192, “Discovery of a potent dual ALK and EGFR T790M inhibitor” (Eur J Med Chem, 2017).
